Measurements taken from ChEMBL document CHEMBL4382246, “Synthesis, biological evaluation, and molecular docking investigation of 3-amidoindoles as potent tubulin polymerization inhibitors” (Eur J Med Chem, 2019).
Values belong to the compound of their own block, whether it stands above or below them. Calls of active or inactive are those of the source. The rule behind the calls is not given here.

Assays:
[1] = tested on: MCF7; assay: Cytotoxicity against human MCF7 cells after 72 hrs by MTT assay; format: functional, cell-based; settings: MCF7, 72 h
Outline: (§1)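 Lines kept in RPMI-1640 with 10% FBS. Cells were seeded at 2×10³ per well and allowed to attach for 24 h at 37 °C. Medium was then replaced with medium holding serial dilutions from 100 mM DMSO stocks, with 0.1% DMSO as negative control, for 72 h at 37 °C. […] IC50 was fitted from the concentration series as the mean ± SD of three independent experiments run in duplicate.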

[2] = tested on: MDA-MB-231; assay: Cytotoxicity against human MDA-MB-231 cells after 72 hrs by MTT assay; format: functional, cell-based; settings: MDA-MB-231, 72 h; outline: as §1
[3] = tested on: BT-549; assay: Cytotoxicity against human BT549 cells after 72 hrs by MTT assay; format: functional, cell-based; settings: BT-549, 72 h; outline: as §1
[4] = tested on: T47D; assay: Cytotoxicity against human T47D cells after 72 hrs by MTT assay; format: functional, cell-based; outline: as §1
[5] = tested on: MDA-MB-468; assay: Cytotoxicity against human MDA-MB-468 cells after 72 hrs by MTT assay; format: functional, cell-based; settings: MDA-MB-468, 72 h; outline: as §1
[6] = tested on: Hs-578T; assay: Cytotoxicity against human Hs578T cells after 72 hrs by MTT assay; format: functional, cell-based; outline: as §1
[7] = target: Tubulin (Sus scrofa) (UniProt P02554+P02550); assay: Inhibition of pig brain tubulin polymerization at 10 uM by spectrophotometric analysis relative to control
Outline: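 Tubulin polymerization inhibition was measured with compounds at a final concentration of 10 µM.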

[8] = tested on: BT-549; assay: Cell cycle arrest in human BT549 cells assessed as accumulation of cells at G0/G1 phase at 2 uM after 24 hrs by propidium iodide staining-based flow cytometric analysis (reference value: 65.28%); format: functional
[9] = tested on: BT-549; assay: Cell cycle arrest in human BT549 cells assessed as accumulation of cells at S phase at 2 uM after 24 hrs by propidium iodide staining-based flow cytometric analysis (reference value: 25.84%); format: functional
[10] = tested on: BT-549; assay: Cell cycle arrest in human BT549 cells assessed as accumulation of cells at G2/M phase at 2 uM after 24 hrs by propidium iodide staining-based flow cytometric analysis (reference value: 8.88%); format: functional
[11] = tested on: BT-549; assay: Cell cycle arrest in human BT549 cells assessed as accumulation of cells at G0/G1 phase at 4 uM after 24 hrs by propidium iodide staining-based flow cytometric analysis (reference value: 65.28%); format: functional
[12] = tested on: BT-549; assay: Cell cycle arrest in human BT549 cells assessed as accumulation of cells at S phase at 4 uM after 24 hrs by propidium iodide staining-based flow cytometric analysis (reference value: 25.84%); format: functional
[13] = tested on: BT-549; assay: Cell cycle arrest in human BT549 cells assessed as accumulation of cells at G2/M phase at 4 uM after 24 hrs by propidium iodide staining-based flow cytometric analysis (reference value: 8.88%); format: functional
[14] = tested on: BT-549; assay: Cell cycle arrest in human BT549 cells assessed as accumulation of cells at G0/G1 phase at 8 uM after 24 hrs by propidium iodide staining-based flow cytometric analysis (reference value: 65.28%); format: functional
[15] = tested on: BT-549; assay: Cell cycle arrest in human BT549 cells assessed as accumulation of cells at S phase at 8 uM after 24 hrs by propidium iodide staining-based flow cytometric analysis (reference value: 25.84%); format: functional
[16] = tested on: BT-549; assay: Cell cycle arrest in human BT549 cells assessed as accumulation of cells at G2/M phase at 8 uM after 24 hrs by propidium iodide staining-based flow cytometric analysis (reference value: 8.88%); format: functional
[17] = tested on: BT-549; assay: Cell cycle arrest in human BT549 cells after 24 hrs by propidium iodide staining-based flow cytometric analysis; format: functional
[18] = target: T1, Tubulin alpha (Homo sapiens) (UniProt P0DPH7+P68366+Q71U36+P68363+Q9BQE3+Q6PEY2+A6NHL2+Q9NY65); assay: Disruption of alpha-tubulin in human BT549 cells at 10 uM after 6 hrs by FITC/DAPI staining-based confocal microscopic analysis; format: cell-based
Outline: (§2)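 BT549 cells (2×10⁴ per well) were attached overnight on glass coverslips, then exposed to 10 or 20 µM, or to 0.1% DMSO, for 6 h. Cells were fixed in 4% paraformaldehyde, permeabilized with 0.1% Triton X-100 and blocked in 5% BSA for 60 min. Primary antibodies were α-tubulin mouse and β-tubulin rabbit monoclonals, applied overnight at 4 °C. Secondaries were FITC anti-mouse and Alexa Fluor 555 anti-rabbit, with DAPI for nuclei, and cells were imaged by laser scanning confocal microscopy.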

[19] = target: T2, Tubulin beta (Homo sapiens) (UniProt P68371+Q9H4B7+Q13509+P04350+Q3ZCM7+P07437+Q13885+Q9BVA1+Q9BUF5+A6NNZ2); assay: Disruption of beta-tubulin in human BT549 cells at 10 uM after 6 hrs by FITC/DAPI staining-based confocal microscopic analysis; format: cell-based; outline: as §2
[20] = target: T1, Tubulin alpha (Homo sapiens); assay: Disruption of alpha-tubulin in human BT549 cells assessed as loss of cellular structure at 10 uM after 6 hrs by FITC/DAPI staining-based confocal microscopic analysis; format: cell-based; outline: as §2
[21] = target: T1, Tubulin alpha (Homo sapiens); assay: Disruption of alpha-tubulin in human BT549 cells assessed as formation of cellular rounding at 10 uM after 6 hrs by FITC/DAPI staining-based confocal microscopic analysis; format: cell-based; outline: as §2
[22] = target: T2, Tubulin beta (Homo sapiens); assay: Disruption of beta-tubulin in human BT549 cells assessed as loss of cellular structure at 10 uM after 6 hrs by FITC/DAPI staining-based confocal microscopic analysis; format: cell-based; outline: as §2
[23] = target: T2, Tubulin beta (Homo sapiens); assay: Disruption of beta-tubulin in human BT549 cells assessed as formation of cellular rounding at 10 uM after 6 hrs by FITC/DAPI staining-based confocal microscopic analysis; format: cell-based; outline: as §2
[24] = target: T1, Tubulin alpha (Homo sapiens); assay: Disruption of alpha-tubulin in human BT549 cells assessed as short microtubule at 20 uM after 6 hrs by FITC/DAPI staining-based confocal microscopic analysis; format: cell-based; outline: as §2
[25] = target: T1, Tubulin alpha (Homo sapiens); assay: Disruption of alpha-tubulin in human BT549 cells assessed as round cell shape at 20 uM after 6 hrs by FITC/DAPI staining-based confocal microscopic analysis; outline: as §2
[26] = target: T1, Tubulin alpha (Homo sapiens); assay: Disruption of alpha-tubulin in human BT549 cells assessed as wrapped microtubule at 20 uM after 6 hrs by FITC/DAPI staining-based confocal microscopic analysis; format: cell-based; outline: as §2
[27] = target: T2, Tubulin beta (Homo sapiens); assay: Disruption of beta-tubulin in human BT549 cells assessed as short microtubule at 20 uM after 6 hrs by FITC/DAPI staining-based confocal microscopic analysis; format: cell-based; outline: as §2
[28] = target: T2, Tubulin beta (Homo sapiens); assay: Disruption of beta-tubulin in human BT549 cells assessed as round cell shape at 20 uM after 6 hrs by FITC/DAPI staining-based confocal microscopic analysis; outline: as §2
[29] = target: Tubulin (Sus scrofa, UniProt P02554+P02550); assay: Inhibition of pig brain tubulin polymerization by spectrophotometric analysis
[30] = target: T2, Tubulin beta (Homo sapiens); assay: Disruption of beta-tubulin in human BT549 cells assessed as wrapped microtubule at 20 uM after 6 hrs by DAPI staining-based confocal microscopic analysis

Chain of Tubulin (Sus scrofa) (P02550 whole entry, looked up): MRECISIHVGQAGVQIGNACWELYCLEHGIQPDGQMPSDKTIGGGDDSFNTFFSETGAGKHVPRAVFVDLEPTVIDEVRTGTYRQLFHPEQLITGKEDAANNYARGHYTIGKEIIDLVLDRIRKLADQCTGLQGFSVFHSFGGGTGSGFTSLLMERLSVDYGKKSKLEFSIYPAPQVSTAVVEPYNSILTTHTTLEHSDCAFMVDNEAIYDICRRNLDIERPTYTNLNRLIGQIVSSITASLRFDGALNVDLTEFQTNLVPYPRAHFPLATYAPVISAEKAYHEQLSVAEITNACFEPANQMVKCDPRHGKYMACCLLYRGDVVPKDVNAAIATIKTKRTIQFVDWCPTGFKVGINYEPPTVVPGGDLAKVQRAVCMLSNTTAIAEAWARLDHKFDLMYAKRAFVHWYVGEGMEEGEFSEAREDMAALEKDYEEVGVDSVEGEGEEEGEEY
Chain of Tubulin (Sus scrofa) (P02554 whole entry, looked up): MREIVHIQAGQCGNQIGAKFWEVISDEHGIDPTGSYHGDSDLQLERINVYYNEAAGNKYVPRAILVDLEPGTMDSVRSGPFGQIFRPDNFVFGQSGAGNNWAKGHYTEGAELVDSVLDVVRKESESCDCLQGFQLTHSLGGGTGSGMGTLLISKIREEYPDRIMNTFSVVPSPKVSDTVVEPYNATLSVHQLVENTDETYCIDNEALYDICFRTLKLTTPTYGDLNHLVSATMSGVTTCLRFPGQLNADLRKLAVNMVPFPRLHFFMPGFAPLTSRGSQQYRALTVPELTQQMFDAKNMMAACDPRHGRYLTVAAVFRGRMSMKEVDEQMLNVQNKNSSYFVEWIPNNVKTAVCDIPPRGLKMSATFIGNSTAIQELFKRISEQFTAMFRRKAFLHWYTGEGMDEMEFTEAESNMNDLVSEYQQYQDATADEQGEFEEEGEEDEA

inhibition [7]: 47%
SMILES: COc1ccc(C(=O)c2[nH]c3cc(Cl)ccc3c2NC(=O)c2cc(OC)c(OC)c(OC)c2)cc1
IC50 [1]: 17.6 µM
IC50 [2]: 9.17 µM
IC50 [3]: 11.1 µM
IC50 [4]: 11.1 µM
IC50 [5]: 8.61 µM
IC50 [6]: 15.9 µM

inhibition [7]: 25%
SMILES: COc1ccc(C(=O)c2[nH]c3cc(OC)ccc3c2NC(=O)c2cc(OC)c(OC)c(OC)c2)cc1
IC50 [1]: 79.3 µM
IC50 [2]: 48.8 µM
IC50 [3]: 18.2 µM
IC50 [4]: 6.3 µM
IC50 [5]: 26.4 µM
IC50 [6]: 10.4 µM

inhibition [7]: 25%
SMILES: COc1cc(C(=O)Nc2c(C(=O)c3cccc(Br)c3)[nH]c3cc(Cl)ccc23)cc(OC)c1OC
IC50 [1]: 23 µM
IC50 [2]: 26.8 µM
IC50 [3]: 8.42 µM
IC50 [4]: 14.1 µM
IC50 [5]: 20.8 µM
IC50 [6]: 4.1 µM

inhibition [7]: 17%
SMILES: COc1cc(C(=O)Nc2c(C(=O)c3ccc(F)cc3)[nH]c3cc(C)ccc23)cc(OC)c1OC
IC50 [1]: 8.89 µM
IC50 [2]: 5.17 µM
IC50 [3]: 8.66 µM
IC50 [4]: 5.72 µM
IC50 [5]: 6.16 µM
IC50 [6]: 8.95 µM

Activity [18]: Active
Activity [19]: Active
Activity [20]: Active
Activity [21]: Active
Activity [22]: Active
Activity [23]: Active
Activity [24]: Active
Activity [25]: Active
Activity [26]: Active
Activity [27]: Active
Activity [28]: Active
inhibition [7]: 59%
IC50 [29]: 9.5 µM
Activity [30]: Active
SMILES: COc1cc(C(=O)Nc2c(C(=O)c3ccc(Cl)cc3)[nH]c3cc(Cl)ccc23)cc(OC)c1OC
IC50 [1]: 10.9 µM
IC50 [2]: 6.43 µM
IC50 [3]: 3.17 µM
IC50 [4]: 0.04 µM
IC50 [5]: 7.92 µM
IC50 [6]: > 100 µM
Activity [8]: 32.1%
Activity [9]: 41.6%
Activity [10]: 26.29%
Activity [11]: 31.07%
Activity [12]: 33.01%
Activity [13]: 35.92%
Activity [14]: 19.76%
Activity [15]: 23.66%
Activity [16]: 56.58%
Activity [17]: Dose-dependent effect

inhibition [7]: 15%
SMILES: COc1cc(C(=O)Nc2c(C(=O)c3ccc(Cl)cc3)[nH]c3cc(C)ccc23)cc(OC)c1OC
IC50 [1]: 3.85 µM
IC50 [2]: 3.22 µM
IC50 [3]: 4.81 µM
IC50 [4]: 6.25 µM
IC50 [5]: 4.12 µM
IC50 [6]: 3.59 µM
